A short description of this test: S. cerevisiae growth inhibition, turbidity – wild-type and eIF2Bepsilon R284H mutant, A595, cytotoxicity control for eIF2B function restoration project, primary screen (AID 685).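 Also: 0% = untreated cell controls and 100% = YPD media blanks without cells.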 The following applies: 16 h, stronger effect = higher value, screened at 25 µM (by protocol). Summed up: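 system = S. cerevisiae wild-type or eIF2Bepsilon-R284H mutant strain | buffer or medium = YPD medium | dosing = one dose, 25 µM compound, 0.2% DMSO | schedule = 16 h at 30 °C | measured by = A595 turbidity | evaluation = growth inhibition (%) versus cell controls and blanks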

Where [1] appears, read: S. cerevisiae eIF2Bepsilon-R284H mutant growth.

Among the data in PubChem BioAssay AID685 (PCMD, 2007) are growth inhibition values, retold here.

The whole screen tested about 30,000 compounds, of which about 80 (0.3%) were called active.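 The calls were made as follows: active = mutant and wild-type yeast strains alike exhibit over 30% growth inhibition; inconclusive = a strain exceeds 50% while the second remains under 30%; inactive = the rest.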 This excerpt belongs to a sample that is enriched for actives.

On to `Cc1cc(C)cc(NC(=O)C2CCN(c3nc(C)cc(C)n3)CC2)c1`, for which the growth inhibition is -2.94% under setting [1] and 5.33% (inactive) (S. cerevisiae wild-type growth).
The like results for `O=c1c2ccccc2nc2n1C1(CCCCC1)Cc1ccccc1-2` were, in that order, 2.94% and 5.38% (inactive).
For `O=C(Cn1cnc2ccccc2c1=O)NCC1COc2ccccc2O1` (stereo unspecified), in that order: 10.9% and 3.57% (inactive).
Consider `CC1CCC2(CC1)NC(=O)N(CC(=O)c1cccn1C)C2=O` (stereo unspecified), for which the growth inhibition is, setting by setting: under setting [1], -4.76%; (S. cerevisiae wild-type growth) 3% (inactive).
For `COc1ccc(CN2CN(C(C)C)CSC2=S)cc1`, in that order: 81.8% and 44.7% (active).
The like results for `O=C(O)c1cc2ccccc2c(=O)s1` were, in that order, -9.52% and 17.3% (inactive).
The like results for `COc1ccc(CN2CCCCC2C)cc1OC` (stereo unspecified) were, in that order, 12.5% and 8.46% (inactive).
For the compound `CN(C)/C=C1/C(=O)Nc2ccccc21`, the growth inhibition is 0% under setting [1] and 16.7% (inactive) (S. cerevisiae wild-type growth).
For `CCOC(=O)c1ccc2c(c1)nc(SCC(=O)NC(C)C)n2CC`, in that order: 7.69% and 3.45% (inactive).
The like results for `O=C(NC(=O)c1ccccc1)NC(=O)c1ccccc1` were, in that order, 5.26% and 12.5% (inactive).
Turning to `CCCOc1ccc(C2NC(=O)NC(c3ccccc3)=C2C(C)=O)cc1OCC` (stereo unspecified), the growth inhibition by setting is: under setting [1], 7.89%; (S. cerevisiae wild-type growth) 4.64% (inactive).
For `CN1CCN(C(=O)Cn2c(C(F)(F)F)nc3ccccc32)CC1`, in that order: 25% and 9.62% (inactive).
The like results for `Cc1cccc(NC(=O)C2CCCN2S(=O)(=O)c2ccc(F)cc2)c1C` (stereo unspecified) were, in that order, 13.8% and 9.79% (inactive).
For `Cc1ccccc1-c1nnc(SCC(=O)NCc2ccc3c(c2)OCO3)n1C`, in that order: 8.14% and 13.1% (inactive).
On to `CCN(c1ccccc1)S(=O)(=O)c1ccc(C(=O)Nc2nccs2)cc1`, for which the growth inhibition is, setting by setting: under setting [1], 0%; (S. cerevisiae wild-type growth) 18.7% (inactive).
For `Cc1nnc(SCC(=O)NC(=O)NC2CCCC2)n1N`, in that order: 17.4% and 24.3% (inactive).
For `Cc1ccc(-c2csc(NC(=O)Cc3cccs3)n2)cc1C`, in that order: 0% and 33.1% (inactive).
For `Nc1c(C(=O)NCc2ccccc2)sc2nc3c(cc12)C(=O)CCC3`, in that order: 0% and -16.4% (inactive).
As to `COc1ccc2oc(C)c(NC(C)=O)c2c1`, the growth inhibition was -6.67% under setting [1] and 17.6% (inactive) (S. cerevisiae wild-type growth).
For `O=S(=O)(NCC1OCCc2ccccc21)c1ccccc1` (stereo unspecified), in that order: 15.2% and 16.1% (inactive).
For `CC1CCc2c(sc3nc4n(c(=O)c23)CCS4)C1` (stereo unspecified), in that order: 15.4% and 36.9% (inactive).
For `COc1ccc(C2CC(=O)n3c(nc4ccccc43)S2)cc1OC` (stereo unspecified), in that order: -2.13% and 32% (inactive).
Take `COc1ccc(NC(=O)COC(=O)Cn2c(C)nc3ccccc32)cc1OC`: the growth inhibition by setting is: under setting [1], -9.52%; (S. cerevisiae wild-type growth) -7.04% (inactive).
The like results for `Cc1cc(=O)[nH]c(SCC(=O)N2c3ccccc3CC2C)n1` (stereo unspecified) were, in that order, 3.57% and 4.67% (inactive).
`CC(C)CC(=O)Nc1cc(C(F)(F)F)ccc1N1CCOCC1`: the growth inhibition reads like this: under setting [1], 10.5%; (S. cerevisiae wild-type growth) 18.6% (inactive).
For `Cc1ccc(-c2noc(CSc3nnc(-c4ccncc4)n3-c3ccc(F)cc3)n2)cc1`, in that order: 11.6% and 17.6% (inactive).
For `CCCCNC(=O)OC(C)CNC(=O)OC` (stereo unspecified), in that order: 15% and 15.4% (inactive).
The like results for `COC(=O)c1sc(=S)n(-c2ccc(Cl)cc2)c1C` were, in that order, 14.5% and 9.64% (inactive).
Take `COC(=O)c1ccccc1NC(=O)CN(Cc1ccc(Cl)cc1)S(C)(=O)=O`: the growth inhibition under setting [1] stood at 6.98% and the growth inhibition (S. cerevisiae wild-type growth) is 4.14% (inactive).
For `COc1ccc(-c2cc(C(F)(F)F)nc(NCc3cccnc3)n2)cc1`, in that order: 25.5% and 15.3% (inactive).
The like results for `CCN(CC)C(=O)CSc1ncnc2c1cnn2-c1ccccc1` were, in that order, -12.9% and 1.3% (inactive).
The like results for `O=C(Nc1ccc(Cl)cc1)c1cc2nc(C3CC3)cc(C(F)(F)F)n2n1` were, in that order, -4.05% and 1.92% (inactive).
For `CCC(=O)N(Cc1ccccc1)c1ccccn1`, the growth inhibition under setting [1] worked out at 15% and the growth inhibition (S. cerevisiae wild-type growth) was 1.54% (inactive).
The like results for `O=c1[nH]nc(CSCc2ccccc2Cl)[nH]1` were, in that order, -3.13% and -3.79% (inactive).
The like results for `CCSc1ccccc1C(=O)NCc1ccc(OC)cc1` were, in that order, 10.3% and 2.69% (inactive).
For `CCN(CC)S(=O)(=O)c1ccc2c3c(cccc13)C(=O)S2`, in that order: -4.76% and 16.2% (inactive).
Take `Cc1ccc(N(CC(=O)Nc2cccc(N(C)S(C)(=O)=O)c2)S(C)(=O)=O)cc1`: the growth inhibition by setting is: under setting [1], 16.1%; (S. cerevisiae wild-type growth) 8.21% (inactive).
For the compound `COc1ccc(NC(=O)CC2COc3ccccc3O2)c(OC)c1` (stereo unspecified), the growth inhibition under setting [1] came out at 19.1% and the growth inhibition (S. cerevisiae wild-type growth) is 20% (inactive).
For `CCN1CCCC1Cn1cnc2c([nH]c3cc(OC)ccc32)c1=O` (stereo unspecified), in that order: 8.7% and 10% (inactive).
The like results for `CCOC(=O)c1c(NC(=O)CSc2nnc(CNc3ccc(C)cc3C)o2)sc(C)c1C` were, in that order, 25.9% and 25.9% (inactive).
In the case of `CCCCN1C(=O)/C(=C2/C=CC=CN2C)SC1=S`, the growth inhibition reads like this: under setting [1], 18.9%; (S. cerevisiae wild-type growth) 21.5% (inactive).
For `CS(=O)(=O)N(CC(=O)N1CCN(c2ccc(F)cc2)CC1)C1CCCCC1`, in that order: 4.76% and 3.1% (inactive).
`CCN(CC)CCn1c(=S)[nH]c2ncccc2c1=O`: the growth inhibition runs as follows: under setting [1], 5.13%; (S. cerevisiae wild-type growth) 11.5% (inactive).
